What was measured:
[1] = target: Transcription factor Jun (Homo sapiens) (UniProt P05412); experiment: Inhibition of AP1 expressed in HEK293 cells assessed as inhibition of PMA-induced transcriptional activation at 1 uM treated 24 hrs before PMA challenge by luciferase reporter gene assay relative to control; type: cell-based
Procedure, shortened: (§1)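 Luciferase reporter screen with each sample in triplicate in two or three independent experiments. Values are the average of those experiments. Rapamycin served as the reference eIF-4E inhibitor.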

[2] = target: Eukaryotic translation initiation factor 4E (Homo sapiens) (UniProt P06730); experiment: Inhibition of eIF-4E expressed in human FaDu cells assessed as inhibition of translational activation at 1 uM by luciferase reporter gene assay relative to control; type: cell-based; procedure, shortened: as §1
HEK293 [3] = experiment: Inhibition of NF-kappaB expressed in HEK293 cells assessed as inhibition of TNF-alpha-induced transcriptional activation at 1 uM treated 24 hrs before TNFalpha challenge by luciferase reporter gene assay relative to control; type: cell-based; procedure, shortened: as §1
HEK293 [4] = experiment: Inhibition of NF-kappaB expressed in HEK293 cells assessed as inhibition of TNF-alpha-induced transcriptional activation at 3.3 uM treated 2 hrs before TNFalpha challenge measured after 24 hrs by luciferase reporter gene assay relative to control; type: cell-based
Procedure, shortened: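 Stably transfected NF-κB reporter cells plated, then after 24 h pretreated with compound at six concentrations for 2 h before 20 ng/ml TNF-α induction. Cells later lysed, luciferase activity read and normalized.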

[5] = Inhibition of NF-kappaB expressed in HEK293 cells assessed as inhibition of TNF-alpha-induced transcriptional activation treated 24 hrs before TNFalpha challenge by luciferase reporter gene assay; type: cell-based
Procedure, shortened: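 Six-point dose response […] in ½-log steps, screened as in the primary reporter assay. IC50 calculated from the dose-response data.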

FaDu = experiment: Cytotoxicity against human FADU cells assessed as growth inhibition at 3.3 uM by MTT assay; type: functional
[6] = Inhibition of NF-kappaB expressed in HEK293 cells assessed as inhibition of TNF-alpha-induced transcriptional activation treated 2 hrs before TNFalpha challenge measured after 24 hrs by luciferase reporter gene assay; type: cell-based
Procedure, shortened: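 Stably transfected NF-κB luciferase reporter cells were plated, and 24 h later given test compound at six concentrations for 2 h. TNF-α was then added at 20 ng/ml to induce transcription. Cells were then lysed, luciferase activity was recorded, and values were normalised.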

Chain of Transcription factor Jun (Homo sapiens) (P05412 whole entry): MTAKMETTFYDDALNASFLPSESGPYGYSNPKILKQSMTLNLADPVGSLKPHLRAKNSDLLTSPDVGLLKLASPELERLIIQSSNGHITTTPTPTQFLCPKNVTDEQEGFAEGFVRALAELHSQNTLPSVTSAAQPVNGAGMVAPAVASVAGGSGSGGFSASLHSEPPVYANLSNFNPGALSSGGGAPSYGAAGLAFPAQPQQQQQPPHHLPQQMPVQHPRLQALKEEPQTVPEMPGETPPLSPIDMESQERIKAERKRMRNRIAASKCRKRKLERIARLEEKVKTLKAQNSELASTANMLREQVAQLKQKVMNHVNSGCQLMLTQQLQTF
Chain of Eukaryotic translation initiation factor 4E (Homo sapiens) (P06730 whole entry): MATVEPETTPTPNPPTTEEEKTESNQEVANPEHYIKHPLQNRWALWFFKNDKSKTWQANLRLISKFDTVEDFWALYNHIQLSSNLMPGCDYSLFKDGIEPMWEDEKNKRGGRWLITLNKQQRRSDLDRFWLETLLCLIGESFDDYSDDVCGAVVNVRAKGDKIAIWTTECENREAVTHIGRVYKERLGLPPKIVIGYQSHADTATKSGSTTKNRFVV

| Structure (SMILES) | inhibition [1] [%] | inhibition [2] [%] | inhibition (HEK293 [3]) [%] | inhibition (HEK293 [4]) [%] | IC50 [5] [µM] | inhibition at 3.3 µM (FaDu) [%] | IC50 [6] [µM] |
| --- | --- | --- | --- | --- | --- | --- | --- |
| CCOC(=O)Nc1nc(-c2ccccc2)c(-c2nc3ccccc3c(=O)n2-c2ccc(OC)cc2)s1 | 34 | 15 | 29 | – | – | – | – |
| COc1ccc(-n2c(-c3sc(Nc4ccc(Cl)cc4)nc3-c3ccccc3)nc3ccccc3c2=O)cc1 | 59 | 32 | 46 | > 70 | 20 | – | – |
| O=c1c2ccccc2nc(-c2sc(Nc3ccccc3)nc2-c2ccccc2)n1-c1ccccc1 | 51 | 37 | 71 | – | – | – | – |
| CNc1nc(C)c(-c2nc3ccccc3c(=O)n2-c2ccc(Cl)cc2)s1 | – | 61 | 80 | – | 12 | 20 | 3.3 |
| O=c1c2ccccc2nc(-c2sc(Nc3ccccc3)nc2-c2ccccc2)n1-c1ccc(Cl)cc1 | 39 | 38 | 67 | – | – | – | – |
| Cc1nc(Nc2ccccc2)sc1-c1nc2ccccc2c(=O)n1-c1ccc(Cl)cc1 | 29 | 67 | 66 | – | – | – | 5.5 |
| CNc1nc(-c2ccccc2)c(-c2nc3ccccc3c(=O)n2-c2ccccc2)s1 | 58 | 33 | 71 | – | – | – | – |
| CCOC(=O)Nc1nc(C)c(-c2nc3ccccc3c(=O)n2-c2ccc(Cl)cc2)s1 | 30 | 50 | 54 | > 70 | 16 | – | – |
| CCOC(=O)Nc1nc(-c2ccccc2)c(-c2nc3ccccc3c(=O)n2-c2ccc(Cl)cc2)s1 | 20 | 18 | 24 | – | – | – | – |
| O=C(Nc1nc(-c2ccccc2)c(-c2nc3ccccc3c(=O)n2-c2ccccc2)s1)c1ccccc1 | 26 | 30 | 43 | – | – | – | – |
| COc1ccc(-n2c(-c3sc(Nc4ccccc4)nc3-c3ccccc3)nc3ccccc3c2=O)cc1 | 19 | 16 | 63 | – | – | – | – |
| O=c1c2ccccc2nc(-c2sc(Nc3ccc(Cl)cc3)nc2-c2ccccc2)n1-c1ccc(Cl)cc1 | 47 | 34 | 62 | > 70 | 3.3 | – | – |
| COc1ccc(-n2c(-c3sc(NC(=O)c4ccccc4)nc3-c3ccccc3)nc3ccccc3c2=O)cc1 | 8 | 31 | 12 | – | – | – | – |
| O=c1c2ccccc2nc(-c2sc(Nc3ccc(Cl)cc3)nc2-c2ccccc2)n1-c1ccccc1 | 57 | – | 71 | – | – | – | – |
| CCOC(=O)Nc1nc(-c2ccccc2)c(-c2nc3ccccc3c(=O)n2-c2ccccc2)s1 | 7 | – | 32 | – | > 10 | – | – |
| CNc1nc(-c2ccccc2)c(-c2nc3ccccc3c(=O)n2-c2ccc(Cl)cc2)s1 | 67 | 40 | 72 | – | > 250 | – | – |
| Cc1nc(Nc2ccc(Cl)cc2)sc1-c1nc2ccccc2c(=O)n1-c1ccc(Cl)cc1 | 75 | 26 | 79 | – | 15 | – | – |
| O=C(Nc1nc(-c2ccccc2)c(-c2nc3ccccc3c(=O)n2-c2ccc(Cl)cc2)s1)c1ccccc1 | 36 | 39 | 73 | – | – | – | – |
